Active and inactive are the calls of the source. No cut-off for these calls is given here. Bounds are passed on as bounds.

The species entered for series [1] is Danio rerio. Briefly: Toxicity in Zebrafish embryo assessed as induction of changes in brain region at 1 uM. Format: organism-based. The settings on record: in vivo. In outline:
(§1)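 Embryos at 1 dpf dechorionated with 0.5 mg/ml pronase E and washed in E3. Exposed 6 per well to compound serially diluted in E3 with a final 0.1% DMSO, at 28.5 °C until 5 dpf. Embryos then washed, anaesthetised with 0.008% tricaine and scored blind for body shape, somites, notochord, tail, intestine, fins, brain, jaws, heart, liver and swim bladder. Phenobarbital (3 mM) served as positive control.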

For series [2], the species on record is Danio rerio. Briefly: Toxicity in Zebrafish embryo assessed as induction of changes in heart region at 1 uM. Format: organism-based. The settings on record: in vivo. In outline:
as §1

Series [3] is filed under the species Danio rerio. Briefly: Toxicity in Zebrafish embryo assessed as induction of changes in notochords at 1 uM. In kind it is organism-based, Notochord. The conditions noted are these: in vivo. In outline:
as §1

Series [4] deals with 3',5'-cyclic-AMP phosphodiesterase 4B (Homo sapiens) (UniProt Q07343). Briefly: Inhibition of recombinant His-tagged PDE4B1 (unknown origin) expressed in Sf9 cells at 30 uM pre-incubated for 15 mins before cAMP substrate addition by luminescence assay. In outline: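 PDE4B1 purified in house (10 ng) pre-incubated 15 min with compound or DMSO vehicle. cAMP substrate ([…]) added for 1 h, then reaction stopped and detection reagent applied 10 min in the dark. Luminescence (RLU) read. % inhibition = (RLU vehicle − RLU inhibitor)/RLU vehicle × 100.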
3',5'-cyclic-AMP phosphodiesterase 4B (Homo sapiens), sequence (Q07343 whole entry): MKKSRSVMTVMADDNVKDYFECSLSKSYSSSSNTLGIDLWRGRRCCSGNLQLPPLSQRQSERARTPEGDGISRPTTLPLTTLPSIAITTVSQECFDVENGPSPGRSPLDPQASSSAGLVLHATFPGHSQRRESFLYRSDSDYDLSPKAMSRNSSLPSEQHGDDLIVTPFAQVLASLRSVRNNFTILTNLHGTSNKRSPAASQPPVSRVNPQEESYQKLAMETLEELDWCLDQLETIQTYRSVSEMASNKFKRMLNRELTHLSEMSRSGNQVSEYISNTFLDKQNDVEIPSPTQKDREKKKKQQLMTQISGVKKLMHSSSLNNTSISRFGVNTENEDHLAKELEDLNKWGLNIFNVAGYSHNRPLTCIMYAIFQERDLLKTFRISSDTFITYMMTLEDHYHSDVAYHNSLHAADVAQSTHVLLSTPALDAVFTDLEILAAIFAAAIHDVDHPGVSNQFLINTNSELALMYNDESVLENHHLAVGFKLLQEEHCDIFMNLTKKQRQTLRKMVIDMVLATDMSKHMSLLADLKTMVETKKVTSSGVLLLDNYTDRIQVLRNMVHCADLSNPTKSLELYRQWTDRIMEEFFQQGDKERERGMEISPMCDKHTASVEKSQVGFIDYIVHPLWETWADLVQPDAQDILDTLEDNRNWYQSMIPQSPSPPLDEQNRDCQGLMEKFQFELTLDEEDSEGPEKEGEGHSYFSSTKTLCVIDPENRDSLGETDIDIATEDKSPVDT

The species named for series [5] is Danio rerio. Briefly: Toxicity in Zebrafish embryo assessed as induction of changes in intestine region at 1 uM. In kind it is organism-based. The settings on record: in vivo. In outline: as §1
The species entered for series [6] is Danio rerio. Briefly: Toxicity in Zebrafish embryo assessed as induction of changes in upper jaw region at 1 uM. Format: organism-based. The settings on record: in vivo. In outline:
as §1

The species entered for series [7] is Danio rerio. Briefly: Toxicity in Zebrafish embryo assessed as induction of changes in tail region at 1 uM. In kind it is organism-based. The settings on record: in vivo. In outline:
as §1

The species entered for series [8] is Danio rerio. Briefly: Teratogenicity in Zebrafish embryo assessed as live embryo level at 1 uM incubated at 28.5 degC until 5 days post fertilization. Format: ADME, organism-based. The conditions noted are these: in vivo, 120 h. In outline:
as §1

For series [9], the species on record is Danio rerio. Briefly: Toxicity in Zebrafish embryo assessed as induction of changes in swim bladder region at 1 uM. In kind it is organism-based. The settings on record: in vivo. In outline: as §1
Series [10] is filed under the species Danio rerio. Briefly: Hepatotoxicity in Zebrafish embryo assessed as induction of embryo mortality at 10 to 30 uM incubated at 28 degC until 7 days post fertilization. Format: organism-based. The settings on record: in vivo, 168 h. In outline: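 Zebrafish embryos at 4 dpf, six per well in 0.1% DMSO, exposed to final compound concentrations of 1, 3, 10 and 30 at 28 °C until 7 dpf. Embryos then washed in E3 medium, anaesthetised with tricaine and imaged; liver size, liver degeneration and yolk sac retention quantified as percentages. Amiodarone served as positive control; evaluation blinded.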

Series [11] is filed under the species Danio rerio. Briefly: Toxicity in Zebrafish embryo at 1 to 30 uM. The conditions noted are these: in vivo. Format: organism-based. In outline:
as §1

The species entered for series [12] is Danio rerio. Briefly: Teratogenicity in Zebrafish embryo incubated at 28.5 degC until 5 days post fertilization. Format: ADME, organism-based. The settings on record: in vivo, 120 h. In outline: as §1
Series [13] is filed under the species Danio rerio. Briefly: Toxicity in Zebrafish embryo assessed as induction of changes in body shape at 1 uM. The settings on record: in vivo. Format: organism-based. In outline: as §1
For series [14], the species on record is Danio rerio. Briefly: Hepatotoxicity in Zebrafish embryo at 3 uM incubated at 28 degC until 7 days post fertilization. Format: organism-based. The conditions noted are these: in vivo, 168 h. In outline: (§2)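 Larvae at 4 dpf exposed in 24-well plates, 6 per well in 0.1% DMSO, to final 1, 3, 10 and 30 concentrations, incubated at 28 °C until 7 dpf. Washed in E3 and anaesthetised with tricaine. Images scored for liver size, liver degeneration and yolk sac retention as percentages. Amiodarone served as positive control.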

For series [15], the species on record is Danio rerio. Briefly: Toxicity in Zebrafish embryo assessed as induction of changes in somites at 1 uM. In kind it is organism-based. The settings on record: in vivo. In outline:
as §1

Series [16] is filed under the species Danio rerio. Briefly: Teratogenicity in Zebrafish embryo assessed as induction of morphological deformities at 3 uM incubated at 28.5 degC until 5 days post fertilization. The settings on record: in vivo, 120 h. Format: organism-based. In outline: as §1
The nature of series [17]: Teratogenicity in Zebrafish embryo assessed as live embryo level at 3 uM incubated at 28.5 degC until 5 days post fertilization. Format: ADME, organism-based, Danio rerio. The settings on record: zebrafish embryos, read-out: Activity. In outline: (§3)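 Zebrafish embryos collected at 1 dpf, staged, dechorionated with 0.5 mg/ml pronase E and washed in E3 medium. Compound serially diluted in E3 with 0.1% DMSO final. Six embryos per well, exposed at 28.5 °C until 5 dpf, then washed, anaesthetised with 0.008% tricaine and scored for morphology (body shape, somites, notochord, tail, intestine, fins, brain, jaws, heart, liver, swim bladder). Blinded; phenobarbital 3 mM positive control.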

For series [18], the species on record is Danio rerio. Briefly: Teratogenicity in Zebrafish embryo at 10 to 30 uM incubated at 28.5 degC until 5 days post fertilization. In kind it is ADME, organism-based. The conditions noted are these: in vivo, 120 h. In outline:
as §1

The species entered for series [19] is Danio rerio. Briefly: Toxicity in Zebrafish embryo assessed as induction of changes in liver region at 1 uM. Format: organism-based. The settings on record: in vivo. In outline: as §1
Series [20] is filed under the species Danio rerio. Briefly: Hepatotoxicity in Zebrafish embryo at 1 uM incubated at 28 degC until 7 days post fertilization. In kind it is organism-based. The settings on record: in vivo, 168 h. In outline:
as §2

Series [21] is filed under the species Danio rerio. Briefly: Induction of apoptosis in Zebrafish embryo up to 3 uM incubated for 24 to 48 hrs by acridine orange based fluorescence microscopy. In kind it is functional, organism-based. In outline: (§4)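 Embryos dechorionated by hand at 24 hpf, 6 per well in two sets, in 0.1% DMSO. Compound added from serially diluted working stocks, kept at 28 °C for 24 h and 48 h. Washed three times in E3, stained 30 min with acridine orange ([…]) in E3, rinsed twice, then examined for apoptosis.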

The species named for series [22] is Danio rerio. Briefly: Toxicity in Zebrafish embryo assessed as induction of changes in fins region at 1 uM. In kind it is organism-based. The settings on record: in vivo. In outline: as §1
The species entered for series [23] is Danio rerio. Briefly: Teratogenicity in Zebrafish embryo assessed as induction of morphological deformities at lower jaw at 1 uM incubated at 28.5 degC until 5 days post fertilization. The conditions noted are these: in vivo, 120 h. In kind it is organism-based. In outline:
as §1

For series [24], the species on record is Danio rerio. Briefly: Teratogenicity in Zebrafish embryo assessed as induction of morphological deformities at swim bladder at 1 uM incubated at 28.5 degC until 5 days post fertilization. Format: toxicity, organism-based. The settings on record: in vivo, 120 h. In outline: as §1
The nature of series [25]: Therapeutic index, ratio of NOAEL in Zebrafish embryos to apoptotic EC50 in Zebrafish embryos. In kind it is organism-based, Danio rerio. The settings on record: read-out: TI.
Series [26] is filed under the species Danio rerio. Briefly: Induction of cell death in Zebrafish embryo at 10 to 30 uM incubated for 24 to 48 hrs by acridine orange based fluorescence microscopy. In kind it is functional, organism-based. In outline: as §4
The species entered for series [27] is Danio rerio. Briefly: Toxicity in Zebrafish embryo assessed as induction of changes in lower jaw region at 1 uM. The settings on record: in vivo. Format: organism-based. In outline: as §1
The species named for series [28] is Danio rerio. Briefly: Induction of apoptosis in Zebrafish embryo incubated for 24 to 48 hrs by acridine orange based fluorescence microscopy. Format: functional, organism-based. In outline: as §4
The species entered for series [29] is Danio rerio. Briefly: Toxicity in Zebrafish embryo assessed as induction of changes in lower jaw region at 3000 uM. The settings on record: in vivo. In kind it is organism-based. In outline: (§5)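 Embryos at 1 dpf were dechorionated with 0.5 mg/ml pronase E and washed in E3. They were exposed in groups of 6 to compound serially diluted in E3 (final 0.1% DMSO) at 28.5 °C until 5 dpf. Embryos were then washed, anesthetized with 0.008% tricaine, and scored blinded for morphology of body shape, somites, notochord, tail, intestine, fins, brain, jaws, heart, liver and swim bladder.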

For series [30], the species on record is Danio rerio. Briefly: Toxicity in Zebrafish embryo assessed as induction of changes in upper jaw region at 3000 uM. The settings on record: in vivo. In kind it is organism-based. In outline: as §5
The species named for series [31] is Danio rerio. Briefly: Toxicity in Zebrafish embryo assessed as induction of changes in brain region at 3000 uM. Format: organism-based. The conditions noted are these: in vivo. In outline: as §3
The species named for series [32] is Danio rerio. Briefly: Toxicity in Zebrafish embryo assessed as induction of changes in fins region at 3000 uM. Format: organism-based. The conditions noted are these: in vivo. In outline: as §5
The species entered for series [33] is Danio rerio. Briefly: Toxicity in Zebrafish embryo assessed as induction of changes in body shape at 3000 uM. Format: organism-based. The settings on record: in vivo. In outline: as §5
Series [34] is filed under the species Danio rerio. Briefly: Toxicity in Zebrafish embryo assessed as induction of changes in liver region at 3000 uM. Format: organism-based. The conditions noted are these: in vivo. In outline: as §5
For series [35], the species on record is Danio rerio. Briefly: Toxicity in Zebrafish embryo assessed as induction of changes in intestine region at 3000 uM. In kind it is organism-based. The settings on record: in vivo. In outline:
as §5

Series [36] is filed under the species Danio rerio. Briefly: Toxicity in Zebrafish embryo assessed as induction of changes in notochords at 3000 uM. Format: organism-based, Notochord. The conditions noted are these: in vivo. In outline: as §5
The species named for series [37] is Danio rerio. Briefly: Toxicity in Zebrafish embryo assessed as induction of changes in tail region at 3000 uM. Format: organism-based. The settings on record: in vivo. In outline:
as §5

The species named for series [38] is Danio rerio. Briefly: Toxicity in Zebrafish embryo assessed as induction of changes in heart region at 3000 uM. The settings on record: in vivo. In kind it is organism-based. In outline:
as §5

The species entered for series [39] is Danio rerio. Briefly: Toxicity in Zebrafish embryo assessed as induction of changes in swim bladder region at 3000 uM. In kind it is organism-based. The settings on record: in vivo. In outline: as §5
The species entered for series [40] is Danio rerio. Briefly: Toxicity in Zebrafish embryo assessed as induction of changes in somites at 3000 uM. In kind it is organism-based. The settings on record: in vivo. In outline:
as §5

For the compound `CCOC(=O)c1c(-n2c(-c3ccccc3)cc3nccnc32)sc2c1CCC2`, the Activity entry in the series filed under Danio rerio [1], in the series filed under Danio rerio [2], in the series listed under Danio rerio [3], in the series listed under Danio rerio [5], in the series filed under Danio rerio [6] and in the series filed under Danio rerio [7] was “Non-toxic” throughout. The Activity entry in the series listed under Danio rerio [8] is recorded as “Non-toxic”; in the series filed under Danio rerio [9] it was “Toxic”; in the series listed under Danio rerio [10], “Toxic”; in the series filed under Danio rerio [13], “Non-toxic”; in the series filed under Danio rerio [14] it was “Toxic”; in the series listed under Danio rerio [15], “Toxic”. Further, the Activity result in the series listed under Danio rerio [16] was “Toxic”; in the series filed under Danio rerio [18], “Toxic”; in the series listed under Danio rerio [19], “Toxic”; in the series filed under Danio rerio [20] it was “Non-toxic”; in the series filed under Danio rerio [22], “Non-toxic”; in the series filed under Danio rerio [23], “Toxic”. Also, the Activity result in the series filed under Danio rerio [24] and in the series listed under Danio rerio [27] was “Toxic” each time. In addition, the inhibition in [4] was determined as 62%. The compound further showed an LD in the series filed under Danio rerio [11] of 10 µM. In the series listed under Danio rerio [11], this compound yielded an MTC of 1 µM. In addition, the NOAEL was below 1 µM in the series listed under Danio rerio [11] and 1 µM in the series listed under Danio rerio [12]. Besides, the survival at 120 h, 3 µM in [17] turned out to be 50%. Moreover, the result in the series filed under Danio rerio [21] and in the series listed under Danio rerio [26] was Active. In addition, the selectivity ratio in series [25] was 0.577. In the series listed under Danio rerio [28], this compound had an EC50 of 1.73 µM.

Regarding `CCC1(c2ccccc2)C(=O)NC(=O)NC1=O` [PHENOBARBITAL], the Activity result in the series filed under Danio rerio [29], in the series listed under Danio rerio [30], in the series filed under Danio rerio [31], in the series filed under Danio rerio [32], in the series filed under Danio rerio [33] and in the series filed under Danio rerio [34] was “Toxic” each time. In addition, the Activity result in the series listed under Danio rerio [35], in the series filed under Danio rerio [36], in the series listed under Danio rerio [37], in the series filed under Danio rerio [38], in the series listed under Danio rerio [39] and in the series filed under Danio rerio [40] was “Toxic” throughout.

The record behind these values is ChEMBL document CHEMBL3351467, “Ligand-free Pd-catalyzed C-N cross-coupling/cyclization strategy: an unprecedented access to 1-thienyl pyrroloquinoxalines for the new approach towards apoptosis” (Eur J Med Chem, 2014).
